Sequences and labels used below:
B1: tRNA (parent)
chain: GUUCCGUUGGCGUAAUGGUAACGCGUCUCCCUCCUAAGGAGAAGACUGCGGGUUCGAGUCCCGUACGGAACG

Fewer inactive variants are shown than the library holds.

In this data set the parent is B1. The data set can be described thus: yeast fitness relative to wild type (ratio to wild type); higher = fitter; tRNA-Arg(CCU), competitive growth, 37 C, YPD. In a few lines:
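Gene amplicons from the start population and from each of six end populations were read by 100-nucleotide paired-end sequencing. Those end populations came from pooled Saccharomyces cerevisiae strains carrying tRNA-Arg(CCU) gene variants at the native locus, competed in YPD at 37°C for 24 hours. Fitness relative to wild type was worked out from changes in genotype frequencies. Genotypes needed ≥ 100 starting reads, and estimates < 0.5 were set to 0.5.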
On to GUUCCGUUGGCGUAAUGGUAAGGGGUCUCCCUCCUAAGGAGAAGACUGCAGGUUCGAGUCCCGUACGGAACG, for which the yeast fitness came to 0.694.

With GUUCCCUUGGCGUAAGGGUAACGCGUCUCCCUCCUAAGGAGAAGAAUGCGGGUUCGAGUCCCGUACGGAACG, the yeast fitness is 0.599.

For the variant GUUGCGUUGGCGUAAUAGUAACGCGUCUCCCUCAUAAGGAGAGGACUGCGGGUUCGAGUCCCGUACGAAACG, the yeast fitness was at most 0.5.

As for GUUCCGUUGGCGGAAUGGUUACGCGUCUCCCUCCUAAGGAGAAGACUGCGGGCUCGAGUCCUGUACGGAACG, the yeast fitness is at most 0.5.

For GUUCCGUUGGCGUAAUGGUAACGCGUCUCCCUCCUAAGGAGUAGACUGCGGGUUCGGAUCCCGUACGGAUCG, the yeast fitness is at most 0.5.

GUUCCGUUGGCGUAAUGGUAACGCGUCUCCCUCCUAAGGAAAAGACAGUGGGUUCGAGCCCCGUACCGAUCG: the yeast fitness was 0.532.

As for GUUCCGUCGGCGUAAUGGUAACGCGUCUCCCUCCUAAGGAGAAAACUGCGGGCUUGAGUCCCGUACGGAUCG, the yeast fitness was at most 0.5.

With GUUCCGUUCGCGUCAUGGUUACCCGUCUCCUUCCUAAGGAGAAGACUGCGGGUUUGAGUCCCGUACGGAACG, the yeast fitness is at most 0.5.

On to GUCCCGUUAGCGUAAUGGUAACGCGUCUCCCUCCUAAGGAGAAGACUGCGGGUUCGCGUCCCGUACGGAACG, for which the yeast fitness is 0.584.

As to GUUUCGUUGGCGUAAUGGUAACGCGUCUCCCUCCUAAGGAGAAGACUGCGGGUUCGAGUCCCGUACGGAGCG, the yeast fitness is 0.941.

As for GUUCCGUUGGCGUAGUGGUAACGCGUCUCACUCCUAAGGAGAGGACUGCGGGUUCGUGUCCCGUACGGAACG, the yeast fitness was 0.529.

On to GUUCCAUUGGCGUAAUGGUAACGCGUCUCCCUCCUAAGGCCAAGACUGCGGGUUCGAGUCCCGUACGCAACG, for which the yeast fitness was at most 0.5.

Regarding GUUCCGUUGCCAUAGUGGUAACGCGUCUCCCUCCUAAGGAGAAGACUGCGGGUUCGAGUCCCAUACGGAACG, the yeast fitness worked out at 0.643.

On to GUUCCGUUGGCGUAAUGGUACCGCGUCUCCCUCCUAAGGAGAAGACUGCGGGUUCGAGUCCCGUACCGAACG, for which the yeast fitness is 0.654.

As to GUUCCGUUAGCUUUAUGGUAACGCGUCUCCCUCCUAUGGAGAAGACUGGGGGUUCGAGUGCCGUACGGAACG, the yeast fitness was at most 0.5.

With GUUCCGUUGGCGGAAUGGUAACGCGUCUCCCUCCUAAGGUGAAGACUGCGGGUUCGAGUCCCGUACGGAACG, the yeast fitness is 0.945.

On to GUUUCGUUGGCGUAAUGGUAACGCGUCUCCUUCCUAAGGAGAAGACUGCGGGUUCGAGUACCGUACGGAACG, for which the yeast fitness was at most 0.5.

On to GUUCCGUCGGCGUCAUGGUAACGCGUCUCCCUACUAAGGAGAAGAAUGCGGGUUCGAGUCCCGUACAGAACG, for which the yeast fitness was at most 0.5.

Consider GUUCCGUUGGCGUAAUGGUCACGCGUCUCCCUCCUAAGGAGAAGACUGCGGGUUCGAGUCCCAUACGGAACG, for which the yeast fitness amounted to 0.843.

Turning to GUUUCGAUGGCGUAAUGGUAACGCGUCUCGCUCGUAAGGCGAAGACUGCGGGUUCGAGUCCCGUACGGAACG, the yeast fitness was 0.512.

Consider GUUCCGUUGGCGUAAUGGUAACGCGUCACCCUCCUAAGGAGAAGACUGCGGGUUCGAGUCCCCUACGGAACG, for which the yeast fitness stood at 0.624.

Regarding GUUCCGUUGGCGUAAUGGUAACGCGUCUCCCGGCUAAGGAGAAGACUGCGGGUUCGAGUCCCGUAUGGUACG, the yeast fitness was at most 0.5.

Turning to GUUCCGUUGGCCUAAUGGUAACGCGUCUCCCUCCUAAGGAGAAGCCUGCGGGUUCGAGUCCCGUACGGAACG, the yeast fitness came out at 0.75.

For GUUCCGUUGGCGUACUGGUAACGCGUCUCCUUCCUAAAGAGAAGACUGCGGGUUCCAGUCCCGUACGGAUCG, the yeast fitness was 0.581.

As to GUUCCGUUGGCGUAAUGGUAACGCGUCUCCCUCCUAAGGAGAAGAAUGCGGGUUCGAGUCCCGUCCGGAACG, the yeast fitness was 0.973.

Turning to GUUCCGUUGGCGUUAUGGUAACGCGUCUCCCUCCUAAGGAGAAGAAUGCGGGUUCGAGUCCCGUACGGAACG, the yeast fitness was determined as 0.599.

With GUUCCGUUGGCGUAAUGGUAACGCGUCUCCCUCCCAAGGAGAAGACUGCGGGUUCGAGUGCCGUACGGAACG, the yeast fitness amounted to 0.602.

Take GUUCCGUUGGCGAAAUGGUAACGCGUGUCCCUCCUAAGGAGUAGACUGCGGGUUCGAGUCCCGUACGGAACG: the yeast fitness worked out at 0.671.

GCUCCGUUGGCGUAAUGGUAACGCGUCUCACUCCUAAGGAGAAGACCGCGGGUUCGAGUCCCGUCGGGAACG: the yeast fitness is at most 0.5.

Regarding GUUCCGAUGGCGUAAUGGUAACGCGUCUCCAUCCUAAGGAGAAGACUGCGGGUUCGAGUCCCGUACGGAACG, the yeast fitness turned out to be 0.634.

With GUUCUGUUGGUGUAAUGGUAACGCGUCUCCCUCCUAAGGAGAAGACUGCGGGUUCGAGUUCCGUACGGUACG, the yeast fitness was found to be 0.538.

Consider GUUCCGUUGACGUAAUGGUAACGCGUCUCCCUCCUAAGGAGAAGACUGCGGGUCCGAGUCCCGUACGAAGCG, for which the yeast fitness was at most 0.5.

For the variant GUUCCGUUGGCGUCAUGGUAACGCGUCUCCCUCCUAAGGCCAAGACUGCGGGUUAGAGUCCCGUACGGAUCG, the yeast fitness is at most 0.5.

With GUUCCGUUGGCGAAAUGGUAACGCGUCUCCCUCCUAAGGAGAAGACUGCGGGUUCGAGUCCGGUAAGGAACG, the yeast fitness was at most 0.5.

Regarding GUUCCGUUGGCGUAGUGGUAACGCGUCUCCCUCCUAAGGAGAUGACUGCGGGUUCGCGUCCCGUACGGAACG, the yeast fitness turned out to be 0.559.

For GUUCUGUUGGCGUAAUGGUAACGAGUCUCCCUCCUAAGGAGAAGACAGCGGGUUCGAGUCCCGUACGGAACG, the yeast fitness turned out to be 0.656.

Turning to GUUACGUUGGCGUAAUGGUAACGCGUCUCCCUCCUAAGGAGAAGACUGCGGGUUCGAGUCCCGUACGGACCG, the yeast fitness turned out to be 0.993.

GUUCCGUUGGCGUAAUGGUAACGCGUCUCCUUCCUAAGGAGAAGACUGCGGGUUCAAGUCCCCUACGGAACG: the yeast fitness was at most 0.5.
